Compound activity (PubChem)
Only a selection was taken, and hits are over-represented in it overall.
CHOP inhibitor – blocks CHOP induction under ER stress. CHO-K1 CHOP-promoter luciferase, tunicamycin-induced, 15-18 h. inhibition, % at 10 µM. actives 3.8% (n = 220,000). AID 2732;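 active = compounds that reduced the stress-induced luciferase reporter signal by more than about 70% of percent inhibition, limit read from the data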;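 note: 0% = tunicamycin plus vehicle and 100% = wells without tunicamycin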
TLR9-MyD88 inh – TLR9-MyD88 interaction inhibition; CHO BLA complementation TLR9-MyD88, CCF4 FRET ratio; inhibition, % at 4.98 µM; actives 0.21% (n = 340,000); AID 504734;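 active = inhibition above the mean over all tested compounds plus 3 SD, cut at about 21% in these data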;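 note: 0% = DMSO only wells and 100% = clavulanate BLA inhibitor control wells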
UPR CHOP act – apoptotic UPR (CHOP) activation. CHO-CHOP luciferase reporter, luminescence; percent of tunicamycin response over DMSO baseline. activation, % at 10 µM. actives 0.34% (n = 330,000);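 active = at 10 µM dose, activation of 40% or more, normalized to positive control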;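 note: 100% = tunicamycin at 10 µg/mL and 0% = DMSO alone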
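Assay system: CHO-CHOP cells, stable luciferase reporter of PERK-eIF2a-CHOP signalling / Buffer or medium: F12 plus 10% serum / Compound dosing: one dose, 10 µM in 0.5% DMSO / Times: 6 h compound treatment, 37 °C / Technique: luciferase luminescence / Read-out: % reporter activation, DMSO baseline versus tunicamycin full activation / Benchmarks: tunicamycin and DMSO controls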
TLR4-MyD88 BLA – inhibitors of human TLR4-MyD88 binding | O00206+Q99836 | HeLa CL3-4 TLR4/MyD88 BLA complementation, FRET ratio | inhibition, % at 8.4 µM | actives 0.18% (n = 200,000); in the data active = inhibition above about 25%;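 note: 0% = vehicle and 100% = reference inhibitor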
NOD2-RIPK2 inh – NOD2-RIPK2 protein interaction inhibition; O43353; CHO BLA complementation NOD2-RIPK2, CCF4 ratio; inhibition, % at 4.98 µM; actives 0.38% (n = 360,000); in the data active = inhibition above about 21%;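 note: 0% = vehicle only and 100% = reference blocker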
UPR XBP1 act – activators of adaptive arm of unfolded protein response (XBP1). CHO-XBP1 luciferase reporter, IRE1-XBP1 UPR activation, luminescence; percent of tunicamycin response, DMSO as zero. activation, % at 20 µM. actives 0.33% (n = 330,000). AID 463104;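 active = versus positive control, 20 µM dose yields 30% or more activation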;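 note: 100% = tunicamycin at 10 µg/mL and 0% = DMSO only wells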
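Material: CHO-XBP1 cells stably carrying IRE1-XBP1-driven luciferase reporter / Amount: 1000 cells per well / Compound: 20 µM, 1% DMSO / Times: 6 h treatment, 37 °C / Detection: luciferase luminescence / Measure: % activation of reporter signal versus tunicamycin and DMSO controls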
CHOP confirm – confirmation of CHOP induction inhibitors | shares compounds with CHOP inhibitor | CHO-CHOP promoter luciferase reporter, tunicamycin-induced, luminescence | inhibition, % at 10 µM | actives 45% (n = 2,100);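 active = mean of three repeat readings of reporter signal inhibition above a set limit, cut at about 70% in these data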;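 note: 0% = tunicamycin plus vehicle and 100% = wells lacking tunicamycin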
Active calls of the source: *; . = no result given.

SMILES	CHOP inhibitor	TLR9-MyD88 inh	UPR CHOP act	TLR4-MyD88 BLA	NOD2-RIPK2 inh	UPR XBP1 act	CHOP confirm
CCOc1ccc(Br)cc1S(=O)(=O)Nc1cccc(S(=O)(=O)N2CCOCC2)c1	.	-7	.	.	-6	.	.
O=C(NCC1CCCO1)c1ccc2c(=O)n(Cc3ccc(Cl)cc3)c(=S)[nH]c2c1 (centres undefined)	103*	1	2	0	-3	0	0
Cc1cccc2cc3c(N)c(C#N)sc3nc12	99*	17	0	-2	14	1	70*
Cc1cc(=O)oc2cc(O)cc(OCc3ccccc3)c12	.	-10	.	.	1	.	.
Cc1ccc(C(=O)NNC(=O)CSc2nc(N)cc(N)n2)cc1	9	-14	0	14	-2	-1	.
Cc1ccc(C(=O)CN2/C(=C(\O)c3ccccc3)C(=O)c3ccccc3S2(=O)=O)c(C)c1	106*	0	-1	-6	0	5	28
CCCCNS(=O)(=O)c1ccc2nc(-c3cccnc3)cc(C(=O)NC3CCCC3)c2c1	102*	3	4	.	-2	5	107*
CCOc1ccccc1NC(=O)CCSc1nc2n[nH]c(C)c2c(=N)n1-c1ccccc1Cl	101*	-15	7	16	-17	110*	10
O=C(CCN1C(=O)/C(=C/C=C/c2ccccc2)SC1=S)Nc1cccnc1	102*	0	23	5	3	18	30
O=C1CC(Sc2nnc(-c3ccccc3O)o2)C(=O)N1c1ccccc1 (centres undefined)	7	-9	-3	-5	10	-12	.
COc1ccc([C@H]2Oc3cc(O)cc(O)c3C(=O)C2[C@@H]2C(=O)c3c(O)cc(O)cc3O[C@@H]2c2ccc(OC)cc2)cc1 (some centres undefined)	105*	.	2	.	.	3	111*
Cc1cc(C)n(-c2nc(Nc3ccccc3C(F)(F)F)nc(-n3nc(C)cc3C)n2)n1	105*	13	10	3	18	-7	122*
O=C(NNC(=O)c1ccc(Br)s1)c1ccc(F)c(S(=O)(=O)N2CCOCC2)c1	.	-22	-1	.	0	-2	.
Cc1c(CCC(=O)NCCCn2ccnc2)c(=O)oc2cc3oc4c(c3cc12)CCCC4	.	-12	2	.	-19	6	.
CCCCS/C(N)=N/N=C/c1cc(C)ccc1O	102*	2	1	12	-1	4	-6
Cc1ccc(NC(=O)CS(=O)CC(=O)N(c2ccc(C)cc2)C(C)C(=O)NC2CCCCC2)cc1 (centres undefined)	31	-11	1	-3	-1	3	.
CCc1ccc(OCC(=O)NC(NC(=S)Nc2ccc(C)cc2C)C(Cl)(Cl)Cl)cc1 (centres undefined)	108*	2	3	3	3	2	113*
Cc1cccc(NCC(=O)N/N=C\c2cccc(Oc3ccccc3)c2)c1	104*	-2	-1	15	4	0	81*
CC(=O)C(C(C)=O)c1c(Cl)c(O)c(O)c2c(C(=O)c3ccccc3)coc12	.	2	25	-1	-4	-2	100*
COC(=O)C1=C(CSCc2ccccc2)NC(=O)NC1c1cc(C)ccc1C (centres undefined)	36	-8	-1	7	-13	-1	.
Nc1nnnn1/N=C/c1cccc(OCc2ccccc2Cl)c1	104*	7	5	1	1	0	51
Cc1ccc2c(c1)c1c(n2CC(O)Cn2c(C)nc3ccccc32)CCCC1 (centres undefined)	98*	9	-1	-15	-7	-1	82*
Cc1cccc(OCCCn2c(=O)sc3ccccc32)c1	24	-4	2	-5	14	0	.
CCOC(=O)c1ccc(NC(=O)c2nc[nH]c2C(=O)N[C@@H](C)C(=O)OC(C)(C)C)cc1	97*	-4	1	.	-1	-3	104*
C=CCN1C(=O)/C(=C/c2ccc(OC(C)=O)c(OCC)c2[N+](=O)[O-])SC1=S	100*	-9	.	-1	3	.	114*
SMILES	CHOP inhibitor	TLR9-MyD88 inh	UPR CHOP act	TLR4-MyD88 BLA	NOD2-RIPK2 inh	UPR XBP1 act	CHOP confirm
COC(=O)C1=C(C)N(Cc2ccccc2)C(=NCc2ccc(OC)cc2)N[C@H]1c1cccc(F)c1	.	-10	0	.	-3	4	.
CCCCNC(=O)C1(C)CCCCN1Cc1ccc(-c2ccccc2)cc1 (centres undefined)	.	.	.	.	-4	.	.
OC(COCCOc1ccc(Br)cc1)CN1CCCCC1 (centres undefined)	-26	-7	3	-11	0	2	.
CC(C)(C)C(=O)OCc1ccc(C2=CC(=O)CC(C)(C)C2=O)cc1	.	-2	.	.	5	.	.
O=C1C=CC(=O)N1CCCCCCN1C(=O)C=CC1=O	107*	.	.	-5	.	.	116*
Cc1cc2c(cc1C)CSC(c1ccccc1O)SC2	108*	-6	2	6	7	7	111*
Cc1ccc(/C=C(\NC(=O)c2ccc(C)cc2)c2nc(=S)[nH][nH]2)cc1	110*	-3	-2	11	-3	-3	4
Cc1ccc(C(C)C)c(OCc2ccc(C(=O)N/N=C/c3ccc(C(=O)O)cc3)cc2)c1	97*	3	-1	.	0	-1	31
Cc1ccc(SCC(=O)Nc2ccc(-c3nc4ccccc4[nH]3)cc2)cc1	102*	5	4	-3	-6	17	6
O=C(/C=C/c1cccc([N+](=O)[O-])c1)c1ccc([N+](=O)[O-])o1	.	8	.	.	5	.	.
Cc1cc(C(=O)N/N=C/c2ccc(-c3ccc([N+](=O)[O-])cc3C)o2)n[nH]1	.	-2	2	.	4	-3	.
NNC(=O)C1COc2cc3ccccc3cc2O1 (centres undefined)	.	11	3	.	4	-4	.
O=C(CSc1cc(Cl)ccc1Cl)NC1CCCC1	.	-7	1	.	0	-4	.
CC1=C(C(=O)N2CCCCCC2)CC(CC(=O)NCCCN(C)C)C(=O)N1Cc1ccccc1 (centres undefined)	.	.	.	.	-5	.	.
CCOc1cc(NC(=S)Nc2ccc(Cl)cc2)c(OCC)cc1NC(C)=O	-18	-2	4	-16	-3	1	.
Cc1ccc(Oc2ccccc2NC(=O)C2=COCCO2)cc1	.	-6	0	.	-6	0	.
Cc1cc(NC(=O)CSc2nc3cc4c(cc3c(=O)n2CCc2ccccc2)OCO4)no1	99*	-7	4	-2	7	4	101*
Cc1ccc(Cn2c(-c3nonc3N)nc3ccccc32)cc1	105*	-3	-1	-11	3	0	19
CCCCn1c(N2CCC(Cc3ccccc3)CC2)nc2c1c(=O)[nH]c(=O)n2C	97*	5	5	0	1	1	103*
CC(=O)c1cccc(NC(=O)c2cc(-c3ccncc3)nc3ccccc23)c1	.	11	1	.	-1	-1	.
Oc1cccc(/C=N/N2CCN(C3c4ccccc4-c4ccccc43)CC2)c1	-5	-1	-1	.	-6	1	.
